Sampled rows, rich in hits. Any-hit rate of the full collection: about 4.6%.
OX1R antag-1: antagonists of human orexin 1 receptor (OX1R); Orexin/Hypocretin receptor type 1 (Homo sapiens), O43613; OX1R-expressing cells, FRET antagonist read-out; inhibition, % at 6.6 µM; hit rate 1.8% among 330,000; in the data active means inhibition mostly above about 38%, no sharp cut-off; inactive means mostly below about 40%;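 further: 0% = agonist challenge alone and 100% = reference antagonist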
CHO parental Ca: ATP-evoked calcium signal inhibitors, parental CHO, primary screen, counter-screen for OX1R antagonist project, cell-based, fluorescence, Fluo-8 calcium dye; parental CHO-K1, ATP-induced calcium, Fluo-8 fluorescence; inhibition, % at 5.6 µM; hit rate 0.63% among 330,000; AID 463079, 2010;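 active means inhibition above that plate's mean sample inhibition plus 3 SD, cut at about 26% in these data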;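 further: 0% = ATP-challenged DMSO wells and 100% = DMSO wells without ATP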
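Test system: untransfected parental CHO cell line. Compound: one dose, 5.6 µM nominal. Detection: intracellular calcium via Fluo-8 no-wash fluorescent dye. Measure: % inhibition. Benchmarks: ATP-challenged DMSO wells low, unchallenged DMSO wells high.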
GPR7 antagonist: GPR7 receptor antagonists, primary screen, cell-based, fluorescence, single concentration; inhibition, % at 4.4 µM; GPR7-expressing cells, fluorescence antagonist assay; AID 1861, 2009; Neuropeptides B/W receptor type 1 (Homo sapiens), P48145; hit rate 1.1% among 290,000; in the data active means inhibition above about 16%, passing the limit was not always enough;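 further: cells stimulated with the agonist NPW; 0% = agonist with vehicle and 100% = vehicle without agonist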
Target sequence (P48145 whole entry, looked up): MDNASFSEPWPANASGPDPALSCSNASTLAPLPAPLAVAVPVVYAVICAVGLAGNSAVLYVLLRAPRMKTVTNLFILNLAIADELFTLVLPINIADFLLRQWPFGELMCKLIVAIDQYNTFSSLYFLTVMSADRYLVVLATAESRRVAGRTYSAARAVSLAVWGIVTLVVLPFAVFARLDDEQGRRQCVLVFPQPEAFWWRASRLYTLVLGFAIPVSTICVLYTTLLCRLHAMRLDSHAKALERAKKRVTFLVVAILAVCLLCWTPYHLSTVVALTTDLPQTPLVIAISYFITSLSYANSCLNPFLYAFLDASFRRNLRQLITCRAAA
OX1R antag-2: OX1R (HCRTR1) antagonists, primary screen, fluorescence, CHO/OX1R cells, Fluo-8 calcium, orexin A; Orexin/Hypocretin receptor type 1 (Homo sapiens), O43613; Fluo-8 calcium fluorescence; inhibition, % at 5 µM; hit rate 0.43% among 330,000;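 active means inhibition above its plate's threshold, mean inhibition of all tested compounds on the plate plus 3 SD, cut at about 37% in these data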;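 further: 0% = orexin A challenge wells and 100% = SB-334867-A antagonist wells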
TAAR1 ag: human TAAR1 agonists, primary screen, Fluo-8 calcium fluorescence, CHO RD-HGA16 cells | AID 624467, 2012 | activation, % at 3 µM | Trace amine-associated receptor 1 (Homo sapiens), Q96RJ0 | vehicle wells 0%, saturating PEA agonist 100% | hit rate 0.99% among 360,000;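 active means activation above the mean activation of all test compounds in the run plus 3 SD, cut at about 38% in these data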
Target sequence (Q96RJ0 whole entry, looked up): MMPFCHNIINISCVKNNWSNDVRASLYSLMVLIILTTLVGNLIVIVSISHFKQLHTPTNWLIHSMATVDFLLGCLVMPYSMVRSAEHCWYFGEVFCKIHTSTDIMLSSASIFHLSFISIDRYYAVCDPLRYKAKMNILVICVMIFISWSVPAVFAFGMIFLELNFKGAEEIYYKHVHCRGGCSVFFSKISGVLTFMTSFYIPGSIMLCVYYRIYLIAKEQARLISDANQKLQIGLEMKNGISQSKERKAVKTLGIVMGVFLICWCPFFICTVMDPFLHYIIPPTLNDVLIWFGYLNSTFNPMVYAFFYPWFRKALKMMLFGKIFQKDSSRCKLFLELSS
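Assay system: CHO-derived RD-HGA16 cells with stable Gα16 and human TAAR1; timing: 17-24 h seeding, 75 min 37 °C dye, 30 min RT; read-out: % activation from peak over basal fluorescence ratio, DMSO-to-PEA scaled; measured by: kinetic Fluo-8 calcium fluorescence; benchmarks: low control DMSO, high control PEA (EC100); doses: 3 µM single concentration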
TAAR1 antag: human TAAR1 antagonists, primary screen, Fluo-8 calcium fluorescence, CHO RD-HGA16 cells; hit rate 1.5% among 360,000; AID 624466, 2012; inhibition, % at 3 µM; antagonist; Trace amine-associated receptor 1 (Homo sapiens), Q96RJ0;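 active means inhibition above a per-plate cutoff, the mean inhibition of test compounds on that plate plus 3 SD, cut at about 49% in these data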;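 further: 0% = DMSO plus EC80 beta-PEA response and 100% = DMSO alone without agonist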
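Test system: hTAAR1-expressing CHO RD-HGA16 cells, Gα16-coupled; Probe or stimulus: EC80 β-phenethylamine stimulus; Compound dosing: single nominal final test compound concentration of 3 µM; Timing: 140 s kinetic read after compound, 140 s after agonist; Signal: Fluo-8 calcium-sensitive fluorescence; Measure: % inhibition of agonist calcium response; Controls: DMSO and EC80 PEA controls.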
An asterisk follows results filed as active; / = no result given.

SMILES	OX1R antag-1	CHO parental Ca	GPR7 antagonist	OX1R antag-2	TAAR1 ag	TAAR1 antag
O=C(/C=C/c1ccc(OCCCF)cc1)NCc1cccc(Cl)c1	26	2	-7	-6	3	-2
Cc1ccccc1OCCn1c(=O)oc2ccccc21	25	3	10	-3	17	26
O=c1[nH]c(/C=C\c2cccs2)nc(O)c1[N+](=O)[O-]	65*	-7	-4	-1	11	-2
Cc1ccc(S(=O)(=O)Nc2ccc(C(=O)N3CCCC3)cc2)cc1	11	-4	-9	-27	2	-8
O=C(NNC(=O)c1cnccn1)c1cccc([N+](=O)[O-])c1	44*	-4	-16	4	2	1
Cc1ccc2nc3n(c(=O)c2c1)-c1ccccc1C(=O)NC3CC(C)C (stereo unspecified)	/	/	/	/	2	-26
CCCSc1nnc(NC(=O)Nc2ccc(C)cc2)s1	13	-18	-16	-26	3	-3
CCCCc1c(-c2ccccc2OC)ncn1Cc1ccccc1C	/	/	/	/	4	16
Cc1cc2ccccc2n2c(SCC(=O)N3CCc4ccccc4C3)nnc12	73*	-26	-12	26	9	8
O=[N+]([O-])c1cc(/C=N/NC(=S)Nc2ccccc2Cl)ccc1Cl	52	-18	30*	0	0	11
Cc1ccc(C(=O)NCC(=O)OCC(=O)c2cc(C)n(Cc3ccco3)c2C)cc1	17	-20	-3	-18	-2	0
COc1ccc(N2C(=O)c3[nH]nc(-c4ccccc4)c3C2c2ccc(Br)cc2)cc1 (stereo unspecified)	/	/	/	/	14	-7
COc1ccc2[nH]cc(CCNC(=O)c3ccccc3Cl)c2c1	8	9	12	0	3	-1
O=C1c2ccccc2C(=O)C2OC12 (stereo unspecified)	14	-5	-18	-1	/	/
O=C(CNC(=O)c1ccc([N+](=O)[O-])cc1)c1ccccc1	47*	2	8	6	/	/
CCCCCCOc1ccc(/C(C)=N/NC2=NCCN2)cc1[N+](=O)[O-]	5	-2	1	-6	38*	0
NS(=O)(=O)c1cccc(NS(=O)(=O)c2ccc(/C=C/C(=O)OCC(=O)c3ccc(Br)cc3)cc2)c1	4	25*	-5	21	4	12
CC(C)CCNC(=O)CCS(=O)(=O)c1cccc2nonc12	48	12	-6	5	2	-7
COc1ccc(/C=C/C(=O)OCC(=O)NCCc2ccccc2)c(OC)c1	12	-16	/	-28	3	3
COc1ccc(S(=O)(=O)N(C)C[C@H]2Oc3ncc(C#CC4(O)CCCC4)cc3C(=O)N([C@@H](C)CO)C[C@@H]2C)cc1	/	/	/	/	-2	1
O=C(O)C1(C(=O)O)CCC2(CCCCC2)CC1	/	/	/	/	1	-27
CC(C)N(Cc1nc(-c2ccccc2)no1)C(=O)c1ccc2c(c1)OCO2	50*	-12	-4	2	/	/
Fc1cccc2sc(Nc3nc4cc5c(cc4s3)OCCO5)nc12	48	-13	-14	25	12	12
CN(C)CCCNC(=O)OC1CC2CC1[C@H]1CCCCN1C2=O (stereo partly specified)	/	/	/	/	1	-7
O=C(NNc1c(Cl)cc(Cl)cc1Cl)c1cccc([N+](=O)[O-])c1	34	48*	-11	8	0	1
SMILES	OX1R antag-1	CHO parental Ca	GPR7 antagonist	OX1R antag-2	TAAR1 ag	TAAR1 antag
CC(=O)c1c(C)[nH]c(C(=O)OCC(=O)Nc2ccc(C)cc2[N+](=O)[O-])c1C	39	45*	-4	10	12	24
Clc1ccc(CN2C3=NCCCN3c3ccccc32)cc1	3	-21	4	-29	5	-5
C=CC[C@H](CC(=O)N[C@H](CO)Cc1ccccc1)C(=O)N[C@@H](COC(=O)[C@H](CC=C)CC(=O)OC(C)(C)C)Cc1c[nH]c2ccccc12	4	-17	/	-16	11	60*
N#Cc1nc(-c2ccc(OCc3ccc(Cl)cc3)cc2)oc1NCc1cccnc1	24	-7	-2	7	4	3
O=C(Nc1ccc(C(=O)N2CCOCC2)cc1)c1cc(-c2cccnc2)nc2ccc(Br)cc12	5	-3	3	-10	20	53*
CC(=O)Nc1cccc(NC(=O)Cc2nc(-c3ccccc3)sc2-c2ccc(C)cc2)c1	68*	-2	16	13	-1	3
Cc1cc(SCC(=O)c2ccc(O)c(O)c2)nc2ccccc12	55	1	0	3	5	-27
COc1cccc(N=C2NC(=O)/C(=C/c3cc([N+](=O)[O-])ccc3O)S2)c1	-7	12	-1	16	7	-6
O=C(Nc1ccc(N2CCN(C(=O)c3ccccc3)CC2)c(Cl)c1)c1ccco1	16	-13	-3	-21	14	40
O=C(CSc1ncnc2c1cnn2-c1ccccc1)Nc1ccccc1	11	5	-10	-4	40*	46
OC1(c2ccc(Cl)cc2)CCN(Cc2cn[nH]c2-c2ccc(F)cc2)CC1	-1	-20	1	-16	41*	-7
Cc1cc(NC(=O)c2cccc([N+](=O)[O-])c2)no1	11	-10	-21	-16	3	-44
Cc1ccc(N=C2NC(=O)/C(=C\c3cccs3)S2)cc1C	57*	-28	7	-22	-1	24
Cc1cccc(C)c1NC(=O)C(CCc1ccccc1)N1CCC(c2ccccc2)CC1 (stereo unspecified)	/	/	/	/	2	37
O=CNNC(=O)c1cccc([N+](=O)[O-])c1	26	10	0	9	1	-13
O=C1/C(=N\S(=O)(=O)c2cccs2)C([n+]2ccc(CCCc3ccccc3)cc2)=C([O-])c2ccccc21	26	-55	-13	-21	0	-9
Cc1ccc(C)c(NC(=O)Cc2nc(CCl)cs2)c1	4	-4	4	-11	-2	2
CCN(CC)c1ccc(Nc2nc(N3CCOCC3)c3ccccc3n2)cc1	42*	5	-6	4	12	26
COc1ccccc1-c1cc(NC=O)c2ncc(-c3ccc(F)cc3)n2c1	/	/	/	/	52*	51*
CNS(=O)(=O)c1cc(Nc2ncnc3sccc23)ccc1C	63*	4	9	19	5	7
CC1=C/C(=N\OS(=O)(=O)c2ccccc2)C(C(C)C)=CC1=O	37	45	44*	51*	/	/
CCSc1nnc(-c2ccccc2N=Cc2c(C)[nH]n(-c3ccccc3)c2=O)c(=O)[nH]1	44	-5	-4	-2	2	-22

Screening results as filed in PubChem BioAssay.
